Reference: ChEMBL document CHEMBL1148739, “Microwave-assisted ring opening of epoxides: a general route to the synthesis of 1-aminopropan-2-ols with anti malaria parasite activities” (J Med Chem, 2007)
Active and inactive are the calls of the source. The calls are words filed in the database; no cut-off is given here.

Experiments:
Plasmodium falciparum [1] = test: Antimalarial activity against Plasmodium falciparum 3D7 after 72 hrs; type: functional, organism-based; settings: 3D7, 72 h
Procedure, shortened: (§1)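 P. falciparum in continuous culture in 5% O+ erythrocytes, RPMI-1640 with 25 mM HEPES, 0.5% albumax, 2 mM L-glutamine, gentamicin; 37 °C, 5% CO2/5% O2/90% N2; sorbitol-synchronized. Ring stages seeded at 0.05% parasitemia, 1.5% hematocrit; 72 h with threefold serial dilutions from 100 µM. HRPII accumulation after freeze-thaw lysis read as percent of untreated controls; duplicates; IC50 from 72 h HRPII production.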

Plasmodium falciparum [2] = test: Antimalarial activity against Plasmodium falciparum FCR3 after 72 hrs; type: functional, organism-based; settings: FCR3, 72 h; procedure, shortened: as §1
MONO-MAC-6 = test: Effect on cell viability in human MONO-MAC-6 cells at 100 uM after 24 hrs; type: functional, cell-based
Procedure, shortened: (§2)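 Cell lines kept at 37 °C in RPMI 1640 with L-glutamine and 10% fetal calf serum under 5% humidified CO2. Cell suspension (25 cells/µL) exposed to 100 µM compound for 24 h (one cell cycle) at 37 °C. Viability by Trypan Blue dye uptake; duplicates.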

NALM-6 = test: Effect on cell viability in human NALM6 cells at 100 uM after 24 hrs; type: functional, cell-based; procedure, shortened: as §2
[3] = target: T1, Aquaglyceroporin (Plasmodium falciparum) (UniProt Q8II36); test: Inhibition of Plasmodium falciparum AQP expressed in BY4742-deltafpsl cells at 100 uM after 48 hrs; type: cell-based
T1 sequence (whole entry): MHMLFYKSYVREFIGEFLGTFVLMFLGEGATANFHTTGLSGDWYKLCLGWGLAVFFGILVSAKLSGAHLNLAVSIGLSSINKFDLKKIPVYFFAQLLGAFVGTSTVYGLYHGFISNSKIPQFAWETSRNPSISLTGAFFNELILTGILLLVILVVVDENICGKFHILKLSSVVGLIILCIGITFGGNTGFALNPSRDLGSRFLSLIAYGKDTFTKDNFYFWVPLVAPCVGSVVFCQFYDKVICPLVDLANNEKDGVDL
Procedure, shortened: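 BY4742Δfps1 yeast expressing PfAQP grown in 20 mM MES-buffered (pH 5.5) minimal YNB with 3% glucose, 0.1% proline, with or without 50 mM methylamine hydrochloride; compound at 100 µM, untreated cells as controls.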

Jurkat = test: Effect on cell viability in human Jurkat lymphoblastoid cells at 100 uM after 24 hrs; type: functional, cell-based; procedure, shortened: as §2

IC50 (Plasmodium falciparum [1]) [µM] | IC50 (Plasmodium falciparum [2]) [µM] | Activity [3] | SMILES | Activity (MONO-MAC-6) | Activity (NALM-6) | Activity (Jurkat)
9.7 | 5.8 | inactive | OC(CNCc1cccs1)COCc1ccccc1 (stereo not drawn) | inactive | inactive | inactive
15.4 | 41.6 | – | CN(Cc1ccccc1)CC(O)CNCc1ccccc1 (stereo not drawn) | – | – | –
66 | 38.5 | – | OC(CCl)CN1CCNCC1 (stereo not drawn) | inactive | inactive | inactive
3.7 | 7.7 | inactive | CCN(Cc1ccccc1)CC(O)CN(C)Cc1ccccc1 (stereo not drawn) | inactive | inactive | inactive
15.6 | 31 | – | CN(Cc1ccccc1)CC(O)CCl (stereo not drawn) | inactive | inactive | inactive
– | 0.7 | inactive | CCN(Cc1ccccc1)CC(O)COCc1ccccc1 (stereo not drawn) | – | – | –
– | 20.2 | – | OC(COCc1ccccc1)CN1CCCC1 (stereo not drawn) | – | – | –
– | 15.2 | – | OC(CNC1CCC1)COCc1ccccc1 (stereo not drawn) | – | – | –
– | 12.5 | – | OC(COCc1ccccc1)CN1CCNCC1 (stereo not drawn) | – | – | –
– | 8.4 | inactive | OC(CNCC1CC1)COCc1ccccc1 (stereo not drawn) | – | – | –
9.3 | 16.3 | – | CN(Cc1ccccc1)CC(O)CSCc1ccccc1 (stereo not drawn) | inactive | inactive | inactive
– | 31.1 | – | OC(CNc1ccccn1)COCc1ccccc1 (stereo not drawn) | – | – | –
– | 7.7 | – | OC(CNCC1CCCO1)COCc1ccccc1 (stereo not drawn) | – | – | –
– | 1.2 | – | OC(CNCCc1cccs1)COCc1ccccc1 (stereo not drawn) | – | – | –
5.1 | 5.9 | – | O[C@@H](CNC1CCCC1)COCc1ccccc1 | – | – | –
– | 12.7 | – | CC(C)(C)NCC(O)COCc1ccccc1 (stereo not drawn) | – | – | –
– | 3.4 | – | OC(CNCc1ccco1)COCc1ccccc1 (stereo not drawn) | – | – | –
47 | 2 | inactive | CN(Cc1ccccc1)CC(O)COCc1ccccc1 (stereo not drawn) | – | – | –
– | 23.8 | – | C=CCNCC(O)CCl (stereo not drawn) | – | – | –
32.5 | 15.8 | – | CCN1CCCC1CNCC(O)COCc1ccccc1 (stereo not drawn) | – | – | –
43.5 | 43.9 | – | CN(Cc1ccccc1)CC(O)CN(C)Cc1ccccc1 | – | – | –
3.9 | 4.6 | – | O[C@H](CNC1CCCC1)COCc1ccccc1 | – | – | –
– | 12.5 | inactive | OC(CNCc1ccccc1)COCc1ccccc1 (stereo not drawn) | – | – | –
15.1 | 10.3 | – | OC(CNC1CCCC1)COCc1ccccc1 (stereo not drawn) | – | – | –
– | 28.1 | – | CCN(CC)CC(O)COCc1ccccc1 (stereo not drawn) | – | – | –
